Data set [1] addresses G-protein coupled receptor 68 (Mus musculus) (UniProt Q8BFQ3). Kind of data set: Positive allosteric modulation of mouse GPR68 expressed in HEK293T cells co-expressing Gs assessed as stimulation of proton-mediated cAMP production by measuring allosteric affinity cooperativity in HBSS buffer containing pH 6.8 to 8.2 HEPES/pH 8.3 to 8.6 TAPS measured after 20 to 30 mins in presence of PDE inhibitor Ro 20-1724 by luciferase-glo reporter gene assay. Format: functional, cell-based. Put shortly:
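α, β and KB obtained by fitting proton responses with and without modulator to the standard allosteric operational model. Overall index is log(αβ/KB). Values are mean ± SEM from ≥3 independent assays, each run in triplicate or quadruplicate.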

Data set [2] has as its target G-protein coupled receptor 65 (Homo sapiens) (UniProt Q8IYL9). The experiment in a line: Positive allosteric modulation of human GPR65 expressed in HEK293T cells co-expressing Gs assessed as stimulation of proton-mediated cAMP production at higher concentration in HBSS buffer containing pH 6.8 to 8.2 HEPES/pH 8.3 to 8.6 TAPS measured after 20 to 30 mins in presence of PDE inhibitor Ro 20-1724 by luciferase-glo reporter gene assay. It counts as functional, cell-based. Put shortly:
(§1)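 Transient co-transfection of HEK293T with receptor and GloSensor plasmids using PEI, overnight, then replated in DMEM + 1% dFBS for 6–24 h. Luciferin 3.5 mM loaded for 1 h at 37 °C in HBSS/20 mM TAPS, pH 8.40. Proton series: Ca/Mg-free HBSS with MES (pH 5.60–6.70), HEPES (6.80–8.20) or TAPS (8.30–8.60), plus 10 μM Ro 20-1724. BSA 1 mg/mL added where solubility required. Luminescence read at 20–30 min. At least six 16-point proton curves across modulator concentrations, quadruplicate, ≥3 independent assays.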

Data set [3] concerns the target T1, Melatonin receptor type 1B (Homo sapiens) (UniProt P49286).
T1 sequence (whole entry): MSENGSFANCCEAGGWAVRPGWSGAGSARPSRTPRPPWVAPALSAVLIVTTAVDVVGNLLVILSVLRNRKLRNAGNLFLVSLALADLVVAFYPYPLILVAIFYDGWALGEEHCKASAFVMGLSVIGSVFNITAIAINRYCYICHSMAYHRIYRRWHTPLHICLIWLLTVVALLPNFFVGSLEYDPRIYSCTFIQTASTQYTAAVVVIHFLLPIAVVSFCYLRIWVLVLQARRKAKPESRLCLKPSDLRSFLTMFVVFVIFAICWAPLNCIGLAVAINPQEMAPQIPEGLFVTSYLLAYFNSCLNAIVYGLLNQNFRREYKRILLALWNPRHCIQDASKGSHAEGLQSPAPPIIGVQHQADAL
The experiment in a line: Agonist activity at human MT2 receptor expressed in HTLA cells assessed as stimulation of beta-arrestin recruitment incubated for 16 to 20 hrs by bright-glo luminescence assay relative to control. Format: cell-based. In a few lines: (§2)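 Tango arrestin assay in HTLA cells transfected with receptor DNA overnight in DMEM + 10% FBS, then replated on poly-L-Lys in DMEM + 1% dFBS. Drugs added 6 h later and incubated overnight (16–20 h). Medium removed, Bright-Glo added, luminescence counted.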

The target of data set [4] is G-protein coupled receptor 68 (Homo sapiens) (UniProt Q15743). Kind of data set: Positive allosteric modulation of human GPR68 expressed in HEK293T cells co-expressing Gs assessed as stimulation of proton-mediated cAMP production by measuring allosteric affinity cooperativity in HBSS buffer containing pH 6.8 to 8.2 HEPES/pH 8.3 to 8.6 TAPS measured after 20 to 30 mins in presence of PDE inhibitor Ro 20-1724 by luciferase-glo reporter gene assay. Format: functional, cell-based. Put shortly:
as §1

Data set [5] deals with T1, Melatonin receptor type 1B (Homo sapiens). The experiment in a line: Agonist activity at human MT2 receptor expressed in HTLA cells assessed as stimulation of beta-arrestin recruitment at 1 uM incubated for 16 to 20 hrs by bright-glo luminescence assay. It counts as cell-based.
The target of data set [6] is T2, Melatonin receptor type 1A (Homo sapiens, UniProt P48039). The experiment in a line: Agonist activity at human MT1 receptor expressed in HTLA cells assessed as stimulation of beta-arrestin recruitment incubated for 16 to 20 hrs by bright-glo luminescence assay. It counts as cell-based. In a few lines: as §2
The target in data set [7] is T2, Melatonin receptor type 1A. The experiment in a line: Agonist activity at human MT1 receptor expressed in HTLA cells assessed as stimulation of beta-arrestin recruitment at 1 uM incubated for 16 to 20 hrs by bright-glo luminescence assay. Format: cell-based.
Data set [8] in a line: Toxicity in Swiss albino mouse assessed as effect on clinical parameter at 25 mg/kg, ip administered as single dose. It counts as organism-based. The settings on record: in vivo.
For data set [9], the target named is T3, Melatonin receptor type 1B (Homo sapiens, UniProt P49286).
T3 sequence (P49286 whole entry): T1 sequence (whole entry)
Kind of data set: Agonist activity at human MT2 receptor expressed in HTLA cells assessed as stimulation of beta-arrestin recruitment incubated for 16 to 20 hrs by bright-glo luminescence assay. Format: cell-based. In a few lines:
as §2

The nature of data set [10]: Drug uptake in Swiss albino mouse plasma at 25 mg/kg, ip administered as single dose measured up to 2 hrs. Format: ADME, organism-based. As to conditions: in vivo.
For data set [11], the target named is G-prodeshotein coupled receptor 4 (Homo sapiens) (UniProt P46093). Kind of data set: Positive allosteric modulation of human GPR4 expressed in HEK293T cells co-expressing Gs assessed as stimulation of proton-mediated cAMP production at higher concentration in HBSS buffer containing pH 6.8 to 8.2 HEPES/pH 8.3 to 8.6 TAPS measured after 20 to 30 mins in presence of PDE inhibitor Ro 20-1724 by luciferase-glo reporter gene assay. Format: functional, cell-based. In a few lines: as §1

The target in data set [12] is G-protein coupled receptor 68 (Homo sapiens) (UniProt Q15743). Kind of data set: Positive allosteric modulation of human GPR68 expressed in HEK293T cells co-expressing Gs assessed as stimulation of proton-mediated cAMP production by measuring allosteric index in HBSS buffer containing pH 6.8 to 8.2 HEPES/pH 8.3 to 8.6 TAPS measured after 20 to 30 mins in presence of PDE inhibitor Ro 20-1724 by luciferase-glo reporter gene assay. It counts as functional, cell-based. Put shortly: as §1

For data set [13], the target named is T4, 5-hydroxytryptamine receptor 2B (Homo sapiens, UniProt P41595). Kind of data set: Antagonist activity at human 5HT2B receptor expressed in Flp-In-HEK cells co-expressing Gq assessed as inhibition of 5HT-induced stimulation of calcium mobilization preincubated for 10 mins followed by 5HT addition by fluo-4 calcium dye-based FLIPR assay. It counts as functional, cell-based.

A short description of data set [14]: Drug uptake in Swiss albino mouse plasma at 25 mg/kg, ip administered as single dose measured after 0.5 hrs. It counts as ADME, organism-based.
Data set [15] deals with T4, 5-hydroxytryptamine receptor 2B. The experiment in a line: Displacement of [3H]LSD from recombinant human 5HT2B stably expressed in HEK cell membranes incubated for 90 mins under dark condition by microbeta scintillation counting analysis.
In data set [16] the target is G-protein coupled receptor 68 (Homo sapiens) (UniProt Q15743). Kind of data set: Positive allosteric modulation of human GPR68 expressed in HEK293T cells co-expressing Gs assessed as stimulation of proton-mediated cAMP production in HBSS buffer containing pH 6.8 to 8.2 HEPES/pH 8.3 to 8.6 TAPS measured after 20 to 30 mins in presence of PDE inhibitor Ro 20-1724 by luciferase-glo reporter gene assay. It counts as functional, cell-based. Put shortly:
as §1

Data set [17] is described as follows: Drug uptake in Swiss albino mouse brain at 25 mg/kg, ip administered as single dose measured up to 2 hrs. Format: ADME, organism-based. As to conditions: in vivo.

Active and inactive are the calls of the source. The calls are words filed in the database; no cut-off is given here.

G-protein coupled receptor 68 (Homo sapiens), sequence (Q15743 whole entry): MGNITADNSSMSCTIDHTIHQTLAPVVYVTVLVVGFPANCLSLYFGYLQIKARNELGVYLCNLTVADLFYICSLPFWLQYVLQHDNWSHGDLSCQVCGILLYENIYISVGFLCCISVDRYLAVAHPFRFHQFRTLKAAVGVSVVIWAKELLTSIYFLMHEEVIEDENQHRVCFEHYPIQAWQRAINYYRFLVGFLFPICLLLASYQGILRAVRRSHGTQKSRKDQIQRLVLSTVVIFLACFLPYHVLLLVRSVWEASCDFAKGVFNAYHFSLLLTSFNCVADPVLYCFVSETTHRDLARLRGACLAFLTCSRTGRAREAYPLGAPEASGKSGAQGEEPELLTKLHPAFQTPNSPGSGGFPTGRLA
T2 sequence (P48039 whole entry): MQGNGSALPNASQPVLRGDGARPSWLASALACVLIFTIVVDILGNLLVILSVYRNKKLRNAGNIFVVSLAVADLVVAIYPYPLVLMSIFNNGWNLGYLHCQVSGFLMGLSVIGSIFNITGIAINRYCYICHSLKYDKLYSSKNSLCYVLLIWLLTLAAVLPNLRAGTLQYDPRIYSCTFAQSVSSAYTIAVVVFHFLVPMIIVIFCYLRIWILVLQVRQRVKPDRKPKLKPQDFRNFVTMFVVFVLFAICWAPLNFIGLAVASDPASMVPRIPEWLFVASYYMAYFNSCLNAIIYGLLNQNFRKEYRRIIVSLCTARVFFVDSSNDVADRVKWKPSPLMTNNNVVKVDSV
T4 sequence (P41595 whole entry): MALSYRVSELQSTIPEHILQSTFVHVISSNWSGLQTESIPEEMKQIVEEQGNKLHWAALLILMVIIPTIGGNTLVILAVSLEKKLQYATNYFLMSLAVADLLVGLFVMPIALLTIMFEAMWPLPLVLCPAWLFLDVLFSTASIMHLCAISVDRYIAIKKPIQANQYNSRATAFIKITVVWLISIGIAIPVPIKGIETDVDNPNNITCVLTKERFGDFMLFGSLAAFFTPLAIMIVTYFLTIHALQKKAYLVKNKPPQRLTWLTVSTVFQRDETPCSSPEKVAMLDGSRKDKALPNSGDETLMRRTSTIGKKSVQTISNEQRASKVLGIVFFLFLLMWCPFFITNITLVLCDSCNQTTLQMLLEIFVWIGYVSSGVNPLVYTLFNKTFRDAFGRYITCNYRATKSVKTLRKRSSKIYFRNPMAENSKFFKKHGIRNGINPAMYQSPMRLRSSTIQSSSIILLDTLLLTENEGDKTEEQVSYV
G-protein coupled receptor 65 (Homo sapiens), sequence (Q8IYL9 whole entry): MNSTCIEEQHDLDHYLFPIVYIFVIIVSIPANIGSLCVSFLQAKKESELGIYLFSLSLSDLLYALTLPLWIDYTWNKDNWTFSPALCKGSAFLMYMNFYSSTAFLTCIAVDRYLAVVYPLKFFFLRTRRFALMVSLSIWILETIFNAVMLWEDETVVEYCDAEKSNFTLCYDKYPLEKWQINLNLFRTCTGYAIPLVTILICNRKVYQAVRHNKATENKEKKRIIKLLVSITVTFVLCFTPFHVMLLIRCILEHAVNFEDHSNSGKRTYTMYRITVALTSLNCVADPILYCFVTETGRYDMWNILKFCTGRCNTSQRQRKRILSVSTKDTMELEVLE
G-prodeshotein coupled receptor 4 (Homo sapiens), sequence (P46093 whole entry, looked up): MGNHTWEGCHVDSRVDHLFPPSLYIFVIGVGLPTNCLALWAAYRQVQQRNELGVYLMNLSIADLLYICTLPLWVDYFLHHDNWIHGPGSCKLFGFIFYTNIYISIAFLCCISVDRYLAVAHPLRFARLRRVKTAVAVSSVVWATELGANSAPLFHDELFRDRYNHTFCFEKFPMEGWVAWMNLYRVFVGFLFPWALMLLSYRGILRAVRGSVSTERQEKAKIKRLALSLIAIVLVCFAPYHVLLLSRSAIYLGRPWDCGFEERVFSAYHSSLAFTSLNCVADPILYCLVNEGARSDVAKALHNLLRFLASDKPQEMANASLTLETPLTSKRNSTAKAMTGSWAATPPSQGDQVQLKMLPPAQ
G-protein coupled receptor 68 (Mus musculus), sequence (Q8BFQ3 whole entry): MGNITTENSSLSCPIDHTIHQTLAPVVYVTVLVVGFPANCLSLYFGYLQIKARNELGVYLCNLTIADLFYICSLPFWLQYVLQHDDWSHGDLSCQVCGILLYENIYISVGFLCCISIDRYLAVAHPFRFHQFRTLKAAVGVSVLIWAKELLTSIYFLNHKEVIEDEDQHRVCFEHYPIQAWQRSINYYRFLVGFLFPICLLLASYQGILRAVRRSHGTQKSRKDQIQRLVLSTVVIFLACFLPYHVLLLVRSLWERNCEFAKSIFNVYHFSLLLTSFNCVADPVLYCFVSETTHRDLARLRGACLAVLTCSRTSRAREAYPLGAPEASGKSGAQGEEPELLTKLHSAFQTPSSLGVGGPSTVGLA

As for `Nc1nc(NCc2ccc(Oc3ccccc3)cc2)nc(-c2c(F)cccc2CO)n1`, the log(activity) turned out to be 1.26 in data set [1] and 0.9 in [4]. Also, the outcome in data set [2] and in [11] was inactive. In addition, the Emax in data set [3] came out at 24%. Besides, the result in [5] and in data set [7] was Active. Further, the EC50 in [6] turned out to be 320 nM; in [9] it was 540 nM. The Kd is 5900 nM in data set [6] and 1100 nM in [9]. In addition, the figures for the Activity entry in [8] and in data set [16] were “Non-Toxic” and “Dose-dependent effect”, respectively. Further, the Drug uptake result in [10] and in data set [17] was “Active” throughout. Besides, the Activity index in [12] turned out to be 6.83. Besides, the Ki in data set [13] is 310 nM; in data set [15] (read-out: Ki), 219 nM; in data set [15] (read-out: pKi (converted)), 100 to 316 nM. The concentration at 0.5 h in data set [14] was greater than 10 µM.

For the origin of these results see ChEMBL document CHEMBL4406806, “Design, Synthesis, and Characterization of Ogerin-Based Positive Allosteric Modulators for G Protein-Coupled Receptor 68 (GPR68)” (J Med Chem, 2019).
